Results as given in ChEMBL document CHEMBL1154914, “Orally bioavailable anti-HBV dinucleotide acyloxyalkyl prodrugs” (Bioorg Med Chem Lett, 2010).
The source made the active and inactive calls. The calls are words filed in the database; no cut-off is given here.

Legend:
[1] = Half life in simulated gastric fluid after 1 hr by reverse phase HPLC; format: physicochemical
Method in brief: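 Prodrug stock of 2 mg/200 μL DMSO, diluted 1:20 in USP simulated gastric fluid and held at 37 °C for 1 h. Timed aliquots were quenched with methanol, brought to pH 6.0 with NH4OAc/NaOH, centrifuged and concentrated. Read by reversed-phase C18 HPLC using a 30 min gradient from 0.1 M NH4OAc to 80:20 CH3CN:NH4OAc at 1 mL/min.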

[2] = Half life in simulated intestinal fluid after 1 hr by reverse phase HPLC; format: physicochemical
Method in brief: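 Prodrug stock (2 mg per 200 μL DMSO) diluted 1:20 into simulated intestinal fluid and held at 37 °C for 1 h. Aliquots at selected times were quenched with methanol, brought to pH 6.0 with NH4OAc/NaOH, centrifuged, concentrated and redissolved in 0.1 M NH4OAc. Analysed by reversed-phase C18 HPLC with photodiode-array detection, 0.1 M NH4OAc to 80:20 CH3CN:NH4OAc gradient over 30 min.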

[3] = Cytotoxicity against african green monkey Vero cells after 24 hrs by MTT assay; format: cell-based; settings: chlorocebus sabaeus
[4] = Cytotoxicity against MDBK cells after 24 hrs by MTT assay; format: cell-based, Bos taurus; settings: cattle
[5] = Cytotoxicity against human HFF cells after 24 hrs by MTT assay; format: cell-based
Hepatitis B virus [6] = assay: Antiviral activity against HBV infected in mouse assessed as liver HBV DNA level at 300-400 mg/kg, po QD for 14 days by Southern blotting; format: functional, organism-based
Method in brief: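 HBV transgenic mice, pre-biopsied for liver HBV DNA and block-randomized (8/group). Dosed 300 to 400 mg/kg by oral gavage once daily for 14 days in 0.05 M citric acid pH 2.4 (0.1 mL per 20 g). Liver Southern blot with a 32P HBV genomic probe, hybridized overnight at 60°C and read by phosphorimaging. Viral DNA was ratioed to the transgene band (1.3 copies/cell). ADV was the positive control.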

Hepatitis B virus [7] = assay: Antiviral activity against HBV infected in mouse assessed as reduction in liver HBV DNA level dosed po QD for 14 days by Southern blotting; format: functional, organism-based
Method in brief: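 HBV transgenic mice, pre-biopsied for liver HBV DNA and block-randomized (8/group). Gavaged at 1, 5, 10 or 100 mg/kg once daily for 14 days in 0.05 M citric acid pH 2.4, against placebo and an ADV control. Liver taken after the last dose. HBV DNA by Southern blot with a 32P genomic probe and phosphorimaging, normalized to the transgene band (1.3 copies/cell).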

Hepatitis B virus [8] = assay: Antiviral activity against wild type HBV infected in HepG2.2.15 cells assessed as nucleic acid and protein levels dosed daily for 9 days and measured 24 hrs after last treatment by Southern blot hybridization; format: functional, organism-based, HepG2 2.2.15; settings: for EC50: Hepatitis B virus, HepG2 2.2.15
Hepatitis B virus [9] = assay: Antiviral activity against 3TC-resistant HBV with polymerase L180M mutation infected in HepG2.2.15 cells assessed as nucleic acid and protein levels dosed daily for 9 days and measured 24 hrs after last treatment by Southern blot hybridization; format: functional, organism-based, HepG2 2.2.15; settings: for EC50: Hepatitis B virus, HepG2 2.2.15
Hepatitis B virus [10] = assay: Antiviral activity against 3TC-resistant HBV with polymerase LMMV mutation infected in HepG2.2.15 cells assessed as nucleic acid and protein levels dosed daily for 9 days and measured 24 hrs after last treatment by Southern blot hybridization; format: functional, organism-based, HepG2 2.2.15; settings: for EC50: Hepatitis B virus, HepG2 2.2.15
Hepatitis B virus [11] = assay: Antiviral activity against 3TC-resistant HBV with polymerase M204V mutation infected in HepG2.2.15 cells assessed as nucleic acid and protein levels dosed daily for 9 days and measured 24 hrs after last treatment by Southern blot hybridization; format: functional, organism-based, HepG2 2.2.15; settings: for EC50: Hepatitis B virus, HepG2 2.2.15
Mus musculus = assay: Toxicity against HBV infected mouse at 300-400 mg/kg, po QD for 14 days; format: organism-based; settings: in vivo, 336 h
Hepatitis B virus [12] = assay: Antiviral activity against 3TC-resistant HBV with polymerase M204I mutation infected in HepG2.2.15 cells assessed as nucleic acid and protein levels dosed daily for 9 days and measured 24 hrs after last treatment by Southern blot hybridization; format: functional, organism-based, HepG2 2.2.15; settings: for EC50: Hepatitis B virus, HepG2 2.2.15
Hepatitis B virus [13] = assay: Antiviral activity against ADV-resistant HBV N236T mutation infected in HepG2.2.15 cells assessed as nucleic acid and protein levels dosed daily for 9 days and measured 24 hrs after last treatment by Southern blot hybridization; format: functional, organism-based, HepG2 2.2.15; settings: for EC50: Hepatitis B virus, HepG2 2.2.15

Work on `CO[C@@H]1[C@H](OP(=O)(S)OC[C@H]2O[C@@H](n3cnc4c(N)ncnc43)C[C@@H]2O)[C@@H](CO)O[C@H]1n1ccc(=O)[nH]c1=O` (stereo partly drawn) [INARIGIVIR] yielded a half-life [1] of under 0.25 h, a half-life [2] of 1 h and a CC50 at 24 h [3] of over 1000 µM. For the same compound, the CC50 at 24 h [4] was over 1000 µM and the CC50 at 24 h [5] was over 1000 µM.
In the case of `CO[C@@H]1[C@H](OP(=O)(OC[C@H]2O[C@@H](n3cnc4c(N)ncnc43)C[C@@H]2O)SCOC(=O)C(C)(C)C)[C@@H](CO)O[C@H]1n1ccc(=O)[nH]c1=O` (stereo partly drawn), the half-life [1] is reported as over 1 h, the CC50 at 24 h [3] is reported as over 1000 µM and the Activity (Hepatitis B virus [6]) is reported as “Active”. It also gave a CC50 at 24 h [4] of over 1000 µM and a CC50 at 24 h [5] of over 1000 µM.
In the case of `CO[C@@H]1[C@H](OP(=O)(OC[C@H]2O[C@@H](n3cnc4c(N)ncnc43)C[C@@H]2O)SCOC(=O)OC(C)C)[C@@H](CO)O[C@H]1n1ccc(=O)[nH]c1=O` (stereo partly drawn) [INARIGIVIR SOPROXIL], the Activity (Hepatitis B virus [7]) is reported as “Dose-dependent effect”, the EC90 (Hepatitis B virus [8]) is reported as 8.5 µM and the EC50 (Hepatitis B virus [8]) is reported as 2.5 µM. It also gave a half-life [1] of over 1 h, an EC90 (Hepatitis B virus [9]) of 8.6 µM and an EC50 (Hepatitis B virus [9]) of 2.1 µM. For the same compound, the CC50 at 24 h [3] was over 1000 µM, the Activity (Hepatitis B virus [6]) was “Active” and the EC90 (Hepatitis B virus [10]) was 9.3 µM. It also gave an EC50 (Hepatitis B virus [10]) of 3.1 µM, a CC50 at 24 h [4] of over 1000 µM and an EC90 (Hepatitis B virus [11]) of 8.3 µM. For the same compound, the EC50 (Hepatitis B virus [11]) was 2.4 µM, the CC50 at 24 h [5] was over 1000 µM and the Activity (Mus musculus) was “Non-toxic”. The EC90 (Hepatitis B virus [12]) was 9.2 µM, the EC50 (Hepatitis B virus [12]) was 3 µM and the EC90 (Hepatitis B virus [13]) was 8.7 µM. It also gave an EC50 (Hepatitis B virus [13]) of 2.8 µM.
With `CC(C)(C)C(=O)OCOP(=O)(COCCn1cnc2c(N)ncnc21)OCOC(=O)C(C)(C)C` [ADEFOVIR DIPIVOXIL] the EC90 (Hepatitis B virus [8]) was 7 µM, the EC50 (Hepatitis B virus [8]) was 1.5 µM and the EC90 (Hepatitis B virus [9]) was 8.2 µM. The EC50 (Hepatitis B virus [9]) was 2.1 µM, the EC90 (Hepatitis B virus [10]) was 8.3 µM and the EC50 (Hepatitis B virus [10]) was 2.2 µM. It also gave an EC90 (Hepatitis B virus [11]) of 7.2 µM, an EC50 (Hepatitis B virus [11]) of 1.8 µM and an EC90 (Hepatitis B virus [12]) of 8 µM. It also gave an EC50 (Hepatitis B virus [12]) of 2 µM, an EC90 (Hepatitis B virus [13]) of 29 µM and an EC50 (Hepatitis B virus [13]) of 7.5 µM.
`Nc1ccn([C@@H]2CS[C@H](CO)O2)c(=O)n1` [LAMIVUDINE] showed an EC90 (Hepatitis B virus [8]) of 0.7 µM, an EC50 (Hepatitis B virus [8]) of 0.2 µM and an EC90 (Hepatitis B virus [9]) of 20 µM. The EC50 (Hepatitis B virus [9]) was 5.3 µM, the EC90 (Hepatitis B virus [10]) was over 100 µM and the EC50 (Hepatitis B virus [10]) was over 100 µM. The EC90 (Hepatitis B virus [11]) was over 100 µM, the EC50 (Hepatitis B virus [11]) was over 100 µM and the EC90 (Hepatitis B virus [12]) was over 100 µM. It also gave an EC50 (Hepatitis B virus [12]) of over 100 µM, an EC90 (Hepatitis B virus [13]) of 0.8 µM and an EC50 (Hepatitis B virus [13]) of 0.2 µM.
